Measured values from ChEMBL document CHEMBL4715715, “Synthesis and biological evaluation of arylcinnamide linked combretastatin-A4 hybrids as tubulin polymerization inhibitors and apoptosis inducing agents” (Bioorg Med Chem Lett, 2016).

Experiments:
K562 = experiment: Antiproliferative activity against human K562 cells assessed as cell growth inhibition measured after 48 hrs by SRB assay; assay type: functional
Method in brief: (§1)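 Sulforhodamine B (SRB) cell-staining assay across a panel of human cancer lines. Growth inhibition is reported as GI50.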

MIA PaCa-2 = experiment: Antiproliferative activity against human MIA Paca-2 cells assessed as cell growth inhibition measured after 48 hrs by SRB assay; assay type: functional; method in brief: as §1
SK-OV-3 = experiment: Antiproliferative activity against human SK-OV-3 cells assessed as cell growth inhibition measured after 48 hrs by SRB assay; assay type: functional; method in brief: as §1
MCF7 [1] = experiment: Cell cycle arrest in human MCF7 cells assessed as accumulation at S phase at 100 nM measured after 48 hrs by propidium iodide staining based flow cytometry (reference value: 3.1 %); assay type: functional
MCF7 [2] = experiment: Induction of apoptosis in human MCF7 cells assessed as activation of caspase 9 at 100 nM measured after 48 hrs by fluorescence assay relative to control; assay type: functional
Method in brief: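 MCF-7 breast cancer cells treated at 100 nM for 48 h. Caspase-9 activity compared with untreated control. Mean ± SD of two experiments each run in triplicate.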

MCF7 [3] = experiment: Induction of apoptosis in human MCF7 cells assessed as live cells at 50 nM measured after 48 hrs by annexinV-FITC/propidium iodide staining based flow cytometry (reference value: 95 %)
MCF7 [4] = experiment: Induction of apoptosis in human MCF7 cells assessed as early apoptotic cells at 100 nM measured after 48 hrs by annexinV-FITC/propidium iodide staining based flow cytometry (reference value: 4.4 %); assay type: functional
MCF7 [5] = experiment: Induction of apoptosis in human MCF7 cells assessed as necrotic cells at 100 nM measured after 48 hrs by annexinV-FITC/propidium iodide staining based flow cytometry (reference value: 0.1 %); assay type: functional
MCF7 [6] = experiment: Induction of apoptosis in human MCF7 cells assessed as late apoptotic cell population at 100 nM measured after 48 hrs by Annexin V-FITC/PI staining based flow cytometry (reference value: 1 %)
DU-145 = experiment: Antiproliferative activity against human DU-145 cells assessed as cell growth inhibition measured after 48 hrs by SRB assay; assay type: functional; method in brief: as §1
MCF7 [7] = experiment: Cell cycle arrest in human MCF7 cells assessed as accumulation at G2/M phase at 50 nM measured after 48 hrs by propidium iodide staining based flow cytometry (reference value: 8.44 %); assay type: functional
Method in brief: (§2)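 MCF-7 cells were treated at 50 and 100 nM for 48 h. Cell-cycle phase distribution (sub-G1, G0/G1, S, G2/M %) was read by flow cytometry against untreated control.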

MCF7 [8] = experiment: Antiproliferative activity against human MCF7 cells assessed as cell growth inhibition measured after 48 hrs by SRB assay; assay type: functional; method in brief: as §1
MCF7 [9] = experiment: Cell cycle arrest in human MCF7 cells assessed as accumulation at sub-G1 phase at 50 nM measured after 48 hrs by propidium iodide staining based flow cytometry (reference value: 2.4 %); assay type: functional; method in brief: as §2
[10] = Inhibition of porcine brain tubulin polymerization measured after 1 hr in presence of GTP by fluorescence assay; assay type: tissue-based, Sus scrofa
Method in brief: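 Tubulin assembly followed by the rise in fluorescence (ex 360 nm, em 420 nm) over 1 h at 37 °C. Compounds tested at a final 3 μM with a reference control. IC50 defined as the concentration inhibiting 50% of tubulin assembly. Mean ± SD of two experiments in triplicate.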

MCF7 [11] = experiment: Induction of apoptosis in human MCF7 cells assessed as early apoptotic cell population at 50 nM measured after 48 hrs by Annexin V-FITC/PI staining based flow cytometry (reference value: 0.7 %)
MCF7 [12] = experiment: Cell cycle arrest in human MCF7 cells assessed as accumulation at sub-G1 phase at 100 nM measured after 48 hrs by propidium iodide staining based flow cytometry (reference value: 2.4 %); assay type: functional
HeLa = experiment: Antiproliferative activity against human HeLa cells assessed as cell growth inhibition measured after 48 hrs by SRB assay; assay type: functional; method in brief: as §1
MCF7 [13] = experiment: Induction of apoptosis in human MCF7 cells assessed as necrotic cells at 50 nM measured after 48 hrs by annexinV-FITC/propidium iodide staining based flow cytometry (reference value: 0.1 %); assay type: functional
Method in brief: (§3)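 MCF-7 cells were treated at 50 and 100 nM for 48 h. Annexin V-FITC/PI dual staining was read by flow cytometry. Cells were quadrant-gated as UL, UR, LL and LR, with untreated control alongside.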

MCF7 [14] = experiment: Induction of apoptosis in human MCF7 cells assessed as live cells at 100 nM measured after 48 hrs by annexinV-FITC/propidium iodide staining based flow cytometry (reference value: 95 %)
MCF7 [15] = experiment: Induction of apoptosis in human MCF7 cells assessed as late apoptotic cell population at 50 nM measured after 48 hrs by Annexin V-FITC/PI staining based flow cytometry (reference value: 1 %)
MCF7 [16] = experiment: Induction of apoptosis in human MCF7 cells assessed as late apoptotic cells at 50 nM measured after 48 hrs by annexinV-FITC/propidium iodide staining based flow cytometry (reference value: 0.6 %)
MCF7 [17] = experiment: Induction of apoptosis in human MCF7 cells assessed as early apoptotic cells at 50 nM measured after 48 hrs by annexinV-FITC/propidium iodide staining based flow cytometry (reference value: 4.4 %); assay type: functional; method in brief: as §3
MCF7 [18] = experiment: Cell cycle arrest in human MCF7 cells assessed as accumulation at G0/G1 phase at 50 nM measured after 48 hrs by propidium iodide staining based flow cytometry (reference value: 85.3 %); assay type: functional; method in brief: as §2
MCF7 [19] = experiment: Cell cycle arrest in human MCF7 cells assessed as accumulation at G0/G1 phase at 100 nM measured after 48 hrs by propidium iodide staining based flow cytometry (reference value: 85.3 %); assay type: functional
Sus scrofa = species: Sus scrofa; experiment: Inhibition of porcine brain tubulin polymerization at 3 uM measured after 1 hr in presence of GTP by fluorescence assay relative to control; assay type: tissue-based
Method in brief: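 Tubulin polymerization was followed by fluorescence (excitation 360 nm, emission 420 nm) for 1 h at 37 °C. Compounds were at 3 μM final, with and without compound. Values are mean ± SD of two experiments done in triplicate.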

MCF7 [20] = experiment: Induction of apoptosis in human MCF7 cells assessed as early apoptotic cell population at 100 nM measured after 48 hrs by Annexin V-FITC/PI staining based flow cytometry (reference value: 0.7 %)
MCF7 [21] = experiment: Cell cycle arrest in human MCF7 cells assessed as accumulation at G2/M phase at 100 nM measured after 48 hrs by propidium iodide staining based flow cytometry (reference value: 8.44 %); assay type: functional
COLO 205 = experiment: Antiproliferative activity against human COLO 205 cells assessed as cell growth inhibition measured after 48 hrs by SRB assay; assay type: functional; method in brief: as §1
MCF7 [22] = experiment: Induction of apoptosis in human MCF7 cells assessed as late apoptotic cells at 100 nM measured after 48 hrs by annexinV-FITC/propidium iodide staining based flow cytometry (reference value: 0.6 %)
MCF7 [23] = experiment: Cell cycle arrest in human MCF7 cells assessed as accumulation at S phase at 50 nM measured after 48 hrs by propidium iodide staining based flow cytometry (reference value: 3.1 %); assay type: functional; method in brief: as §2
HOP-62 = experiment: Antiproliferative activity against human HOP-62 cells assessed as cell growth inhibition measured after 48 hrs by SRB assay; assay type: functional; method in brief: as §1

SMILES | GI50 (K562) | GI50 (MIA PaCa-2) | GI50 (SK-OV-3) | live cells (MCF7 [3]) | GI50 (DU-145) | Activity (MCF7 [7]) | GI50 (MCF7 [8]) | Activity (MCF7 [9]) | IC50 [10] | Activity (MCF7 [11]) | GI50 (HeLa) | Activity (MCF7 [13]) | Activity (MCF7 [15]) | late apoptotic cells (MCF7 [16]) | Activity (MCF7 [17]) | Activity (MCF7 [18]) | inhibition (Sus scrofa) | GI50 (COLO 205) | Activity (MCF7 [23]) | GI50 (HOP-62) | further results
COc1ccc(/C=C\c2cc(OC)c(OC)c(OC)c2)c(NC(=O)/C=C/c2ccc(F)c(F)c2)c1O | 0.099 µM | 74 µM | 29.8 µM | 86.4% | 0.045 µM | 23.58% | 0.031 µM | 2.99% | 1.05 µM | 6.5% | 29.2 µM | 1.1% | 22.8% | 2% | 10.5% | 70.02% | 73.7% | 74.9 µM | 1.46% | 43.6 µM | Activity (MCF7 [1]): 0.52%; fold change (FC) (MCF7 [2]): 2; Activity (MCF7 [4]): 31.4%; Activity (MCF7 [5]): 0.7%; Activity (MCF7 [6]): 26%; Activity (MCF7 [12]): 3.07%; live cells (MCF7 [14]): 63.1%; Activity (MCF7 [19]): 27.47%; Activity (MCF7 [20]): 6.2%; Activity (MCF7 [21]): 66.13%; late apoptotic cells (MCF7 [22]): 4.7%
COc1ccc(/C=C\c2cc(OC)c(OC)c(OC)c2)cc1O [COMBRETASTATIN A4] | 0.031 µM |  | 31.6 µM | 65.7% | 0.046 µM | 37.41% | 0.033 µM | 2.71% | 1.48 µM | 3.6% | 0.008 µM | 0.5% | 24.5% | 3.6% | 30.2% | 56.19% | 72.2% | 0.025 µM | 1.43% | 0.15 µM | 
COc1ccc(/C=C/C(=O)Nc2c(/C=C\c3cc(OC)c(OC)c(OC)c3)ccc(OC)c2O)cc1OC | 0.094 µM | 29.9 µM | 0.099 µM | 89% | 0.06 µM | 15.25% | 0.056 µM | 2.56% | 1.97 µM | 0.8% | 7.5 µM | 0.9% | 12% | 1.8% | 8.4% | 78.55% | 69.2% | 0.099 µM | 2.86% | 0.09 µM | Activity (MCF7 [1]): 0.35%; fold change (FC) (MCF7 [2]): 2; Activity (MCF7 [4]): 14.8%; Activity (MCF7 [5]): 0.7%; Activity (MCF7 [6]): 22.5%; Activity (MCF7 [12]): 3.65%; live cells (MCF7 [14]): 82.2%; Activity (MCF7 [19]): 28.16%; Activity (MCF7 [20]): 7.2%; Activity (MCF7 [21]): 64.29%; late apoptotic cells (MCF7 [22]): 2.3%
COc1ccc(/C=C\c2cc(OC)c(OC)c(OC)c2)c(NC(=O)/C=C/c2cc(OC)c(OC)c(OC)c2)c1O | 28 µM | 64.5 µM | 20.9 µM |  | 0.095 µM |  | 0.079 µM |  |  |  | 14.9 µM |  |  |  |  |  |  | 76 µM |  | 24.8 µM | 
COc1ccc(/C=C\c2cc(OC)c(OC)c(OC)c2)c(NC(=O)/C=C/c2cccc(O)c2)c1O | 0.094 µM | 0.098 µM | 0.097 µM |  | 0.07 µM |  | 0.063 µM |  |  |  | 0.0949 µM |  |  |  |  |  |  | 13.4 µM |  | 0.082 µM | 
COc1ccc(/C=C\c2cc(OC)c(OC)c(OC)c2)c(NC(=O)/C=C/c2ccc(F)cc2)c1O | 23.5 µM | 78.1 µM | 47.5 µM |  | 0.083 µM |  | 0.066 µM |  |  |  | 24 µM |  |  |  |  |  |  | 67.6 µM |  | 43 µM | 
COc1ccc(/C=C/C(=O)Nc2c(/C=C\c3cc(OC)c(OC)c(OC)c3)ccc(OC)c2O)cc1O | 23.7 µM | 46.3 µM | 1.8 µM |  | 0.117 µM |  | 0.095 µM |  |  |  | 15.9 µM |  |  |  |  |  |  | > 100 µM |  | 17.1 µM | 
COc1cc(/C=C/C(=O)Nc2c(/C=C\c3cc(OC)c(OC)c(OC)c3)ccc(OC)c2O)ccc1[N+](=O)[O-] | 0.096 µM | 23.5 µM | 7.9 µM |  | 0.075 µM |  | 0.095 µM |  |  |  | 0.099 µM |  |  |  |  |  |  | 0.096 µM |  | 0.084 µM | 
